# Key:
# Format in all cases: functional
# Streptococcus pneumoniae [1] = experiment: Antimicrobial activity against Streptococcus pneumoniae isolate 3282 by agar dilution method
# Streptococcus pneumoniae [2] = experiment: Antimicrobial activity against Streptococcus pneumoniae 9 by time-kill analysis in presence of beta-lactamase inhibitor clavulanic acid
# Streptococcus pneumoniae [3] = experiment: Antimicrobial activity against Streptococcus pneumoniae isolate 3374 by agar dilution method
# How it was run: (§1)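 Agar dilution MIC on Mueller-Hinton agar with 5% sheep blood, inocula 10^4 CFU/spot; amoxicillin-clavulanate combined 1:2; S. pneumoniae ATCC 49619 quality control each run.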
# Streptococcus pneumoniae [4] = experiment: Antimicrobial activity against Streptococcus pneumoniae 19A by agar dilution method; how it was run: as §1
# Streptococcus pneumoniae [5] = experiment: Antimicrobial activity against Streptococcus pneumoniae 12 by time-kill analysis in presence of beta-lactamase inhibitor clavulanic acid
# Streptococcus pneumoniae [6] = experiment: Antimicrobial activity against Streptococcus pneumoniae isolate 2688 by agar dilution method; how it was run: as §1
# Streptococcus pneumoniae [7] = experiment: Antimicrobial activity against Streptococcus pneumoniae 5 by time-kill analysis
# How it was run: (§2)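 Time-kill in cation-adjusted Mueller-Hinton broth with 5% lysed horse blood; inocula 5 × 105 to 5 × 10^6 CFU/ml; drugs at MIC, 2× and 4× MIC; 35°C shaking water bath; viable counts at 0, 3, 6, 12 and 24 h. Bactericidal if ≥3 log10 CFU/ml (99.9%) reduction from original inoculum; 90% and 99% killing also scored.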
# Streptococcus pneumoniae [8] = experiment: Antimicrobial activity against Streptococcus pneumoniae isolate 37 by agar dilution method; how it was run: as §1
# Streptococcus pneumoniae [9] = experiment: Antimicrobial activity against Streptococcus pneumoniae isolate 3681 by agar dilution method; how it was run: as §1
# Streptococcus pneumoniae [10] = experiment: Antimicrobial activity against Streptococcus pneumoniae 9 by time-kill analysis; how it was run: as §2
# Streptococcus pneumoniae [11] = experiment: Antimicrobial activity against Streptococcus pneumoniae isolate 1384 by agar dilution method; how it was run: as §1
# Streptococcus pneumoniae [12] = experiment: Antimicrobial activity against Streptococcus pneumoniae isolate 2880 by agar dilution method; how it was run: as §1
# Streptococcus pneumoniae [13] = experiment: Antimicrobial activity against Streptococcus pneumoniae 11 by time-kill analysis in presence of beta-lactamase inhibitor clavulanic acid
# Streptococcus pneumoniae [14] = experiment: Antimicrobial activity against Streptococcus pneumoniae isolate 2617 by agar dilution method; how it was run: as §1
# Streptococcus pneumoniae [15] = experiment: Antimicrobial activity against Streptococcus pneumoniae isolate 24 by agar dilution method
# Streptococcus pneumoniae [16] = experiment: Antimicrobial activity against Streptococcus pneumoniae isolate 1564 by agar dilution method
# Streptococcus pneumoniae [17] = experiment: Antimicrobial activity against Streptococcus pneumoniae isolate 3260 by agar dilution method
# Streptococcus pneumoniae [18] = experiment: Antimicrobial activity against Streptococcus pneumoniae 3 by time-kill analysis in presence of beta-lactamase inhibitor clavulanic acid
# Streptococcus pneumoniae [19] = experiment: Antimicrobial activity against Streptococcus pneumoniae 8 by time-kill analysis in presence of beta-lactamase inhibitor clavulanic acid
# Streptococcus pneumoniae [20] = experiment: Antimicrobial activity against Streptococcus pneumoniae isolate 3275 by agar dilution method; how it was run: as §1
# Streptococcus pneumoniae [21] = experiment: Antimicrobial activity against Streptococcus pneumoniae isolate 4747 by agar dilution method; how it was run: as §1
# Streptococcus pneumoniae [22] = experiment: Antimicrobial activity against Streptococcus pneumoniae 6 by time-kill analysis in presence of beta-lactamase inhibitor clavulanic acid
# Streptococcus pneumoniae [23] = experiment: Antimicrobial activity against Streptococcus pneumoniae 1 by time-kill analysis in presence of beta-lactamase inhibitor clavulanic acid
# Streptococcus pneumoniae [24] = experiment: Antimicrobial activity against Streptococcus pneumoniae isolate 33 by agar dilution method; how it was run: as §1
# Streptococcus pneumoniae [25] = experiment: Antimicrobial activity against Streptococcus pneumoniae isolate 3263 by agar dilution method
# Streptococcus pneumoniae [26] = experiment: Antimicrobial activity against Streptococcus pneumoniae 2 by time-kill analysis
# How it was run: as §2, with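 “12,” for “12 and”, “=” for “if”, “drop” for “reduction”, “90%/99%/99.9%” for “90% and 99%”, “scored per strain.” for “also scored.”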
# Streptococcus pneumoniae [27] = experiment: Antimicrobial activity against Streptococcus pneumoniae 4 by time-kill analysis
# How it was run: as §2, with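 “12,” for “12 and”, “=” for “if”, “drop” for “reduction”, “90%/99%/99.9%” for “90% and 99%”, “scored per strain.” for “also scored.”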
# Streptococcus pneumoniae [28] = experiment: Antimicrobial activity against Streptococcus pneumoniae isolate 3458 by agar dilution method
# Streptococcus pneumoniae [29] = experiment: Antimicrobial activity against Streptococcus pneumoniae 1 by time-kill analysis; how it was run: as §2
# Streptococcus pneumoniae [30] = experiment: Antimicrobial activity against penicillin-susceptible Streptococcus pneumoniae by agar dilution method in presence of beta-lactamase inhibitor clavulanic acid
# Streptococcus pneumoniae [31] = experiment: Antimicrobial activity against Streptococcus pneumoniae isolate 3791 by agar dilution method; how it was run: as §1
# Streptococcus pneumoniae [32] = experiment: Antimicrobial activity against Streptococcus pneumoniae 5 by time-kill analysis in presence of beta-lactamase inhibitor clavulanic acid
# Streptococcus pneumoniae [33] = experiment: Antimicrobial activity against Streptococcus pneumoniae 8 by time-kill analysis
# How it was run: as §2, with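 “12,” for “12 and”, “=” for “if”, “drop” for “reduction”, “90%/99%/99.9%” for “90% and 99%”, “scored per strain.” for “also scored.”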
# Streptococcus pneumoniae [34] = experiment: Antimicrobial activity against Streptococcus pneumoniae isolate 1146 by agar dilution method; how it was run: as §1
# Streptococcus pneumoniae [35] = experiment: Antimicrobial activity against Streptococcus pneumoniae isolate 3455 by agar dilution method
# Streptococcus pneumoniae [36] = experiment: Antimicrobial activity against Streptococcus pneumoniae isolate 1397 by agar dilution method; how it was run: as §1
# Streptococcus pneumoniae [37] = experiment: Antimicrobial activity against penicillin-susceptible Streptococcus pneumoniae by agar dilution method
# Streptococcus pneumoniae [38] = experiment: Antimicrobial activity against Streptococcus pneumoniae isolate 3587 by agar dilution method
# Streptococcus pneumoniae [39] = experiment: Antimicrobial activity against Streptococcus pneumoniae isolate 2874 by agar dilution method; how it was run: as §1
# Streptococcus pneumoniae [40] = experiment: Antimicrobial activity against Streptococcus pneumoniae isolate 1394 by agar dilution method
# Streptococcus pneumoniae [41] = experiment: Antimicrobial activity against Streptococcus pneumoniae isolate 3481 by agar dilution method; how it was run: as §1
# Streptococcus pneumoniae [42] = experiment: Antimicrobial activity against Streptococcus pneumoniae isolate 4755 by agar dilution method; how it was run: as §1
# Streptococcus pneumoniae [43] = experiment: Antimicrobial activity against Streptococcus pneumoniae isolate 1147 by agar dilution method; how it was run: as §1
# Streptococcus pneumoniae [44] = experiment: Antimicrobial activity against Streptococcus pneumoniae isolate 1424 by agar dilution method; how it was run: as §1
# Streptococcus pneumoniae [45] = experiment: Antimicrobial activity against penicillin-resistant Streptococcus pneumoniae by agar dilution method in presence of beta-lactamase inhibitor clavulanic acid
# How it was run: (§3)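 Agar dilution MIC on Mueller-Hinton agar with 5% sheep blood at 10^4 CFU/spot. Clavulanate combined with amoxicillin 1:2. Control S. pneumoniae ATCC 49619 included in each run. Penicillin categories: intermediate 0.125–1.0 μg/ml, resistant 2.0–16.0 μg/ml. MIC50/MIC90 taken across strain sets, including 45 drug-resistant serotype 19A isolates.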
# Streptococcus pneumoniae [46] = experiment: Antimicrobial activity against Streptococcus pneumoniae 12 by time-kill analysis
# How it was run: as §2, with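 “12,” for “12 and”, “=” for “if”, “drop” for “reduction”, “90%/99%/99.9%” for “90% and 99%”, “scored per strain.” for “also scored.”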
# Streptococcus pneumoniae [47] = experiment: Antimicrobial activity against Streptococcus pneumoniae 7 by time-kill analysis in presence of beta-lactamase inhibitor clavulanic acid
# Streptococcus pneumoniae [48] = experiment: Antimicrobial activity against Streptococcus pneumoniae 6 by time-kill analysis
# How it was run: as §2, with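 “12,” for “12 and”, “=” for “if”, “drop” for “reduction”, “90%/99%/99.9%” for “90% and 99%”, “scored per strain.” for “also scored.”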
# Streptococcus pneumoniae [49] = experiment: Antimicrobial activity against penicillin-intermediate Streptococcus pneumoniae by agar dilution method in presence of beta-lactamase inhibitor clavulanic acid; how it was run: as §3
# Streptococcus pneumoniae [50] = experiment: Antimicrobial activity against Streptococcus pneumoniae 7 by time-kill analysis
# How it was run: as §2, with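 “12,” for “12 and”, “=” for “if”, “drop” for “reduction”, “90%/99%/99.9%” for “90% and 99%”, “scored per strain.” for “also scored.”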
# Streptococcus pneumoniae [51] = experiment: Antimicrobial activity against Streptococcus pneumoniae isolate 1055 by agar dilution method
# Streptococcus pneumoniae [52] = experiment: Antimicrobial activity against Streptococcus pneumoniae isolate 3412 by agar dilution method; how it was run: as §1
# Streptococcus pneumoniae [53] = experiment: Antimicrobial activity against Streptococcus pneumoniae isolate 2686 by agar dilution method; how it was run: as §1
# Streptococcus pneumoniae [54] = experiment: Antimicrobial activity against Streptococcus pneumoniae 3 by time-kill analysis
# How it was run: as §2, with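 “12,” for “12 and”, “=” for “if”, “drop” for “reduction”, “90%/99%/99.9%” for “90% and 99%”, “scored per strain.” for “also scored.”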
# Streptococcus pneumoniae [55] = experiment: Antimicrobial activity against Streptococcus pneumoniae 11 by time-kill analysis
# How it was run: as §2, with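 “12,” for “12 and”, “=” for “if”, “drop” for “reduction”, “90%/99%/99.9%” for “90% and 99%”, “scored per strain.” for “also scored.”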
# Streptococcus pneumoniae [56] = experiment: Antimicrobial activity against Streptococcus pneumoniae 4 by time-kill analysis in presence of beta-lactamase inhibitor clavulanic acid
# Streptococcus pneumoniae [57] = experiment: Antimicrobial activity against Streptococcus pneumoniae 19A by agar dilution method in presence of beta-lactamase inhibitor clavulanic acid; how it was run: as §3
# Streptococcus pneumoniae [58] = experiment: Antimicrobial activity against Streptococcus pneumoniae 10 by time-kill analysis
# How it was run: as §2, with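 “12,” for “12 and”, “=” for “if”, “drop” for “reduction”, “90%/99%/99.9%” for “90% and 99%”, “scored per strain.” for “also scored.”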
# Streptococcus pneumoniae [59] = experiment: Antimicrobial activity against Streptococcus pneumoniae 2 by time-kill analysis in presence of beta-lactamase inhibitor clavulanic acid
# Streptococcus pneumoniae [60] = experiment: Antimicrobial activity against Streptococcus pneumoniae isolate 3346 by agar dilution method
# Streptococcus pneumoniae [61] = experiment: Antimicrobial activity against Streptococcus pneumoniae 10 by time-kill analysis in presence of beta-lactamase inhibitor clavulanic acid
# Streptococcus pneumoniae [62] = experiment: Antimicrobial activity against penicillin-intermediate Streptococcus pneumoniae by agar dilution method
# Streptococcus pneumoniae [63] = experiment: Antimicrobial activity against penicillin-resistant Streptococcus pneumoniae by agar dilution method; how it was run: as §1
structure (smiles),measurement,setting,value
CC1(C)S[C@@H]2[C@H](NC(=O)[C@H](N)c3ccc(O)cc3)C(=O)N2[C@H]1C(=O)O [AMOXICILLIN],MIC,Streptococcus pneumoniae [1],4 µg/mL
same,MIC,Streptococcus pneumoniae [2],0.25 µg/mL
same,MIC,Streptococcus pneumoniae [3],1 µg/mL
same,MIC50,Streptococcus pneumoniae [4],8 µg/mL
same,MIC90,Streptococcus pneumoniae [4],8 µg/mL
same,MIC,Streptococcus pneumoniae [5],1 µg/mL
same,MIC,Streptococcus pneumoniae [6],16 µg/mL
same,MIC,Streptococcus pneumoniae [7],8 µg/mL
same,MIC,Streptococcus pneumoniae [8],2 µg/mL
same,MIC,Streptococcus pneumoniae [9],2 µg/mL
same,MIC,Streptococcus pneumoniae [10],0.25 µg/mL
same,MIC,Streptococcus pneumoniae [11],4 µg/mL
same,MIC,Streptococcus pneumoniae [12],0.125 µg/mL
same,MIC,Streptococcus pneumoniae [13],2 µg/mL
same,MIC,Streptococcus pneumoniae [14],1 µg/mL
same,MIC,Streptococcus pneumoniae [15],2 µg/mL
same,MIC,Streptococcus pneumoniae [16],4 µg/mL
same,MIC,Streptococcus pneumoniae [17],8 µg/mL
same,MIC,Streptococcus pneumoniae [18],0.5 µg/mL
same,MIC,Streptococcus pneumoniae [19],2 µg/mL
same,MIC,Streptococcus pneumoniae [20],1 µg/mL
same,MIC,Streptococcus pneumoniae [21],8 µg/mL
same,MIC,Streptococcus pneumoniae [22],0.25 µg/mL
same,MIC,Streptococcus pneumoniae [23],0.03 µg/mL
same,MIC,Streptococcus pneumoniae [24],2 µg/mL
same,MIC,Streptococcus pneumoniae [25],2 µg/mL
same,MIC,Streptococcus pneumoniae [26],0.03 µg/mL
same,MIC,Streptococcus pneumoniae [27],2 µg/mL
same,MIC,Streptococcus pneumoniae [28],8 µg/mL
same,MIC,Streptococcus pneumoniae [29],0.03 µg/mL
same,MIC50,Streptococcus pneumoniae [30],0.03 µg/mL
same,MIC90,Streptococcus pneumoniae [30],0.03 µg/mL
same,MIC,Streptococcus pneumoniae [31],2 µg/mL
same,MIC,Streptococcus pneumoniae [32],8 µg/mL
same,MIC,Streptococcus pneumoniae [33],2 µg/mL
same,MIC,Streptococcus pneumoniae [34],4 µg/mL
same,MIC,Streptococcus pneumoniae [35],8 µg/mL
same,MIC,Streptococcus pneumoniae [36],4 µg/mL
same,MIC50,Streptococcus pneumoniae [37],0.03 µg/mL
same,MIC90,Streptococcus pneumoniae [37],0.03 µg/mL
same,MIC,Streptococcus pneumoniae [38],1 µg/mL
same,MIC,Streptococcus pneumoniae [39],0.5 µg/mL
same,MIC,Streptococcus pneumoniae [40],8 µg/mL
same,MIC,Streptococcus pneumoniae [41],8 µg/mL
same,MIC,Streptococcus pneumoniae [42],4 µg/mL
same,MIC,Streptococcus pneumoniae [43],4 µg/mL
same,MIC,Streptococcus pneumoniae [44],8 µg/mL
same,MIC50,Streptococcus pneumoniae [45],2 µg/mL
same,MIC90,Streptococcus pneumoniae [45],4 µg/mL
same,MIC,Streptococcus pneumoniae [46],1 µg/mL
same,MIC,Streptococcus pneumoniae [47],2 µg/mL
same,MIC,Streptococcus pneumoniae [48],0.25 µg/mL
same,MIC50,Streptococcus pneumoniae [49],0.25 µg/mL
same,MIC90,Streptococcus pneumoniae [49],1 µg/mL
same,MIC,Streptococcus pneumoniae [50],2 µg/mL
same,MIC,Streptococcus pneumoniae [51],4 µg/mL
same,MIC,Streptococcus pneumoniae [52],4 µg/mL
same,MIC,Streptococcus pneumoniae [53],8 µg/mL
same,MIC,Streptococcus pneumoniae [54],0.5 µg/mL
same,MIC,Streptococcus pneumoniae [55],2 µg/mL
same,MIC,Streptococcus pneumoniae [56],2 µg/mL
same,MIC50,Streptococcus pneumoniae [57],8 µg/mL
same,MIC90,Streptococcus pneumoniae [57],8 µg/mL
same,MIC,Streptococcus pneumoniae [58],0.06 µg/mL
same,MIC,Streptococcus pneumoniae [59],0.03 µg/mL
same,MIC,Streptococcus pneumoniae [60],8 µg/mL
same,MIC,Streptococcus pneumoniae [61],0.06 µg/mL
same,MIC50,Streptococcus pneumoniae [62],0.25 µg/mL
same,MIC90,Streptococcus pneumoniae [62],1 µg/mL
same,MIC50,Streptococcus pneumoniae [63],2 µg/mL
same,MIC90,Streptococcus pneumoniae [63],8 µg/mL

# Source: ChEMBL document CHEMBL1649446, “Comparative antipneumococcal activities of sulopenem and other drugs” (2009)
